Where a chain is given by its changes, count along the chain named.
Columns and labels:
Conditions in all cases: stereoisomer not certain
[1] = target: T1, OR8D1 (Homo sapiens) (UniProt Q8WZ84)
T1 sequence (whole entry): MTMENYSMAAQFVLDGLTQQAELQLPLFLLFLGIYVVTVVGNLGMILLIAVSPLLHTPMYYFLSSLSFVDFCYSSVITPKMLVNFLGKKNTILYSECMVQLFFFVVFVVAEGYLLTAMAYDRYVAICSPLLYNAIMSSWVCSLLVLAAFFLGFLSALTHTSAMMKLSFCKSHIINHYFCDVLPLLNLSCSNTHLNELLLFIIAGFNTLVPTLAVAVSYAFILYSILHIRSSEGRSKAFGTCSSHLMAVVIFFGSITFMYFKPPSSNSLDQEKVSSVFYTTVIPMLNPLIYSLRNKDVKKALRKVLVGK
In short: (§1)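 Whether a receptor–molecule pair is responsive (active) rests on the original authors' judgment that its measured signal was statistically different from baseline. Pairs without that judgment are non-responsive (inactive). Sources used varied assay methods, commonly transient luciferase assays in mammalian cell lines.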

[2] = test system: T2, OR7G2
T2 sequence (whole entry): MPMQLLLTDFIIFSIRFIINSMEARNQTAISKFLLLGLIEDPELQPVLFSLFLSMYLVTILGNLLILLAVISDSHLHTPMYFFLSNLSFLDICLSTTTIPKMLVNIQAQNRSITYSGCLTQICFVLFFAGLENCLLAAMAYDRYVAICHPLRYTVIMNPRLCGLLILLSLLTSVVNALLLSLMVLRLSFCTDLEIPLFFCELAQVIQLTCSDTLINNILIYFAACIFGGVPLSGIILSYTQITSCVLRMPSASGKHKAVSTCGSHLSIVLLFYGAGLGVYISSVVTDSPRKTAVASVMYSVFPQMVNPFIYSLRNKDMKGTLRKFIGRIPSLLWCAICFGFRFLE
In short: as §1

[3] = target: T3, OR7G3 (Homo sapiens) (UniProt Q8NG95)
T3 sequence (whole entry): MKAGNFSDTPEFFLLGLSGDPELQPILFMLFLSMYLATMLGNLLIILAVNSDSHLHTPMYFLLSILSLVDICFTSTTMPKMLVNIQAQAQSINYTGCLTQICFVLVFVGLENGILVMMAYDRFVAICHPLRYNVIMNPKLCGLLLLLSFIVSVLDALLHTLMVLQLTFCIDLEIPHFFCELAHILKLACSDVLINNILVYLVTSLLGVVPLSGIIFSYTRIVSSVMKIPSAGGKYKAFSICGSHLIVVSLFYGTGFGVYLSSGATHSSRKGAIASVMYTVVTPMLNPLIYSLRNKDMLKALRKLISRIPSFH
In short: as §1

[4] = test system: T4, OR7G3 M29V
T4 sequence (whole entry): T3 sequence (whole entry) with M29V
In short: as §1

[5] = target: T5, OR8A1 (Homo sapiens) (UniProt Q8NGG7)
T5 sequence (whole entry): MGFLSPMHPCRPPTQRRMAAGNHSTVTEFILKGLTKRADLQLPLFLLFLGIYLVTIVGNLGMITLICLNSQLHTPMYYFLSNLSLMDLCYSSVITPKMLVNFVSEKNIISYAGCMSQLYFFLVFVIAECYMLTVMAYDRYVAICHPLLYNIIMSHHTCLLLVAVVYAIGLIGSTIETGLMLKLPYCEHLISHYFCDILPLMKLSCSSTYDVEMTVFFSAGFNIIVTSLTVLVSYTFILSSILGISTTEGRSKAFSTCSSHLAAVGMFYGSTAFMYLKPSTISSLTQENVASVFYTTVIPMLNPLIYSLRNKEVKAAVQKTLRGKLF
In short: as §1

[6] = target: T6, OR8B12 (Homo sapiens) (UniProt Q8NGG6)
T6 sequence (whole entry): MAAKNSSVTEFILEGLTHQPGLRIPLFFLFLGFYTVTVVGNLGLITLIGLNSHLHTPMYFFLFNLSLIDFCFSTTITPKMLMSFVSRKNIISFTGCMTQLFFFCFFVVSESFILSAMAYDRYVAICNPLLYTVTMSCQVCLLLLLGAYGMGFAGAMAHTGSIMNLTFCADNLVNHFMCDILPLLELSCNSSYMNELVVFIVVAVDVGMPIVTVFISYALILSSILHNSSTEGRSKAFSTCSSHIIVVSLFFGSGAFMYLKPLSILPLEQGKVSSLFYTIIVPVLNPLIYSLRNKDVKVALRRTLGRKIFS
In short: as §1

[7] = target: T7, OR8B2 (Homo sapiens) (UniProt Q96RD0)
T7 sequence (whole entry): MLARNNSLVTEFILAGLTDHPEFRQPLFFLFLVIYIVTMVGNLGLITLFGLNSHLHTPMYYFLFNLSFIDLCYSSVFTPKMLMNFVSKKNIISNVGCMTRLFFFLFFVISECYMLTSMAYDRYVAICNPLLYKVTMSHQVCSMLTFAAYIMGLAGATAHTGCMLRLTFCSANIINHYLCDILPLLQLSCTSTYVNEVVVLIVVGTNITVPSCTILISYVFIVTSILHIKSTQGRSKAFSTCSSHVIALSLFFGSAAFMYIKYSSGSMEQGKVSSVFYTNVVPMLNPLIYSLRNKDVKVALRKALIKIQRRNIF
In short: as §1

[8] = test system: T8, OR8B2 L164F
T8 sequence (whole entry): T7 sequence (whole entry) with L164F
In short: as §1

[9] = test system: T9, OR8B2 S273F
T9 sequence (whole entry): T7 sequence (whole entry) with S273F
In short: as §1

[10] = target: T10, OR8B3 (Homo sapiens) (UniProt Q8NGG8)
T10 sequence (whole entry): T7 sequence (whole entry) with R24Q, I34V, T47I, N94Y, R100Q, T205I, T208M
In short: as §1

[11] = test system: T11, OR8B3 H20R Q24R M114I
T11 sequence (whole entry): T7 sequence (whole entry) with H20R, I34V, T47I, N94Y, R100Q, M114I, T205I, T208M
In short: as §1

[12] = test system: T12, OR8B3 H20R Q24R Y113H
T12 sequence (whole entry): T7 sequence (whole entry) with H20R, I34V, T47I, N94Y, R100Q, Y113H, T205I, T208M
In short: as §1

[13] = test system: T13, OR8B3 H20R Q24R
T13 sequence (whole entry): T7 sequence (whole entry) with H20R, I34V, T47I, N94Y, R100Q, T205I, T208M
In short: as §1

[14] = target: T14, OR8B4 (Homo sapiens) (UniProt Q96RC9)
T14 sequence (whole entry): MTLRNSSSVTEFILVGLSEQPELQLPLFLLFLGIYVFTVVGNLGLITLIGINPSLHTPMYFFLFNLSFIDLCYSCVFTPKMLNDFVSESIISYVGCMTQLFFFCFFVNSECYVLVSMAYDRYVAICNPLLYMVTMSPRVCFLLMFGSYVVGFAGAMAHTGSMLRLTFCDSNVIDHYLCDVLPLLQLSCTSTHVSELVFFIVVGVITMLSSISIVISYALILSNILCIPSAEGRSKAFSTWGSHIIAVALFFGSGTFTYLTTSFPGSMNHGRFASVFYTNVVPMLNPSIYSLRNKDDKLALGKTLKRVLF
In short: as §1

[15] = test system: T15, OR8B4
T15 sequence (whole entry): T14 sequence (whole entry) with E22G
In short: as §1

[16] = target: T16, OR8B8 (Homo sapiens) (UniProt Q15620)
T16 sequence (whole entry): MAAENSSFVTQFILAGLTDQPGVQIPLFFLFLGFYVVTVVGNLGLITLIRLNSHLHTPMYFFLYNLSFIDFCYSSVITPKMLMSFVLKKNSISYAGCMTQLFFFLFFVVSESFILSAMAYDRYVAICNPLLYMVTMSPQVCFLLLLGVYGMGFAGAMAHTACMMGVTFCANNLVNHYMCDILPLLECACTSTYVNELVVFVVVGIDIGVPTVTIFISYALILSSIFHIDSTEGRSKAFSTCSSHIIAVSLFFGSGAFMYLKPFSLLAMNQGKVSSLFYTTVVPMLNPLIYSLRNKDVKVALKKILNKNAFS
In short: as §1

[17] = test system: T17, OR8B8 L101P
T17 sequence (whole entry): T16 sequence (whole entry) with L101P
In short: as §1

[18] = test system: T18, OR8D1 C127G L194P
T18 sequence (whole entry): T1 sequence (whole entry) with C127G, L194P
In short: as §1

[19] = test system: T19, OR8D1 L194P
T19 sequence (whole entry): T1 sequence (whole entry) with L194P
In short: as §1

[20] = target: T20, OR7G2 (Homo sapiens) (UniProt Q8NG99)
T20 sequence (whole entry): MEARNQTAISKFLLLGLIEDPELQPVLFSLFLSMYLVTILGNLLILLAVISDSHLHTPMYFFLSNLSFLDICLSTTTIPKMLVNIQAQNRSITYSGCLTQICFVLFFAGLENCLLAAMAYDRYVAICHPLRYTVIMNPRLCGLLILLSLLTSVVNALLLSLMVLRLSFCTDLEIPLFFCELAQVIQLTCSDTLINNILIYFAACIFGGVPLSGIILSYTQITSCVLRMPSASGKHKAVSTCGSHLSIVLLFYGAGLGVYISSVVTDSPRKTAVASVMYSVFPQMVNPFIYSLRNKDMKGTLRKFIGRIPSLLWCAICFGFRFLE
In short: as §1

Measured: odorant receptor agonist call;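 also: active if original authors judged signal statistically different from baseline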

CCOC(C)OCC
inactive: [1]

Cc1cnc(C)c(C)n1
not listed: [20]
inactive: all other assays above

CCOC(=O)CC(C)C
inactive: [1]

CC(=O)OCCc1ccccc1
inactive: [1]

CCC=CCCC=O
inactive: [1]

CCCCCCO
inactive: [1]

CCCCCC(S)C(C)CO (stereo not given)
inactive: [20] | [3] | [5] | [6] | [7] | [10] | [14] | [16] | [1]

CCCCCCCCCO
inactive: [1]

CC=CC(=O)C1=C(C)CCCC1(C)C
inactive: [1]

CCCCC(S)C(C)CO (stereo not given)
inactive: [20] | [3] | [5] | [6] | [7] | [10] | [14] | [16] | [1]

CC(CO)CS (stereo not given)
inactive: [20] | [3] | [5] | [6] | [7] | [10] | [14] | [16] | [1]

O=c1ccc2ccccc2o1
inactive: [7] | [1]

Source: the M2OR odorant receptor database
